Screens (PubChem)
Efflux pump inh = inhibitors of Candida antifungal efflux pumps expressed in yeast | S. cerevisiae Candida pump triplex, Nile Red efflux | inhibition, % at 10 µM | actives 0.44% (n = 330,000);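 active = plate passing quality check with inhibition over a set limit, or well fluorescence over plate mean plus 4 SD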;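 also: Nile Red retained in pooled yeast measured as flow cytometry median fluorescence; 0% = buffer negative control and 100% = Enniatin B positive control; higher means more Nile Red kept so more efflux inhibition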
IDE act = boosts human insulin-degrading enzyme activity in HEK cells; FAbeta-B cleavage, fluorescence polarization; 0% vehicle, 100% cell-free pure enzyme wells; AID 493087; activation, % at 5.96 µM; actives 0.073% (n = 340,000); P14735;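 active = activation above the mean of all tested compounds plus 3 SD, set per screening campaign, cut at about 17% in these data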
CR mimetic SO = yeast age-related superoxide inhibition as caloric restriction mimetic; S. cerevisiae aged cells, superoxide DHE fluorescence; active compounds read low; superoxide response (% of plate mean), % at 10 µM; actives 0.18% (n = 330,000); AID 2690;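 active = superoxide response under a set limit, about three screen SD below normal, cut at about 65% in these data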;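 also: yeast aged for seven days with compound at 30 °C before DHE staining; 100% = average MFI of all compound-treated wells on the plate with controls excluded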
IDE cell inh = inhibits human insulin-degrading enzyme in HEK cells; P14735; inhibition, % at 5.59 µM; FAbetaB cleavage, fluorescence polarization; actives 0.41% (n = 320,000); AID 434962;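 active = percent inhibition above the average of all tested compounds plus 3 SD, set per screening campaign, cut at about 16% in these data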;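 also: IDE supplied by intact live HEK cells; FP after avidin binding of uncleaved biotin substrate so inhibition keeps polarization high; 0% = DMSO wells and 100% = 60 µM reference IDE inhibitor Ii1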
HDAC3 inh = human HDAC3 inhibition; inhibition, % at 8.3 µM; recombinant HDAC3, fluorogenic peptide/trypsin coupled, fluorescence; O15379; actives 0.15% (n = 320,000); AID 2718; in the data active = inhibition above about 26%, passing the limit was not always enough; inconclusive = no clear call, values can overlap the other calls
Target sequence (O15379 whole entry, looked up): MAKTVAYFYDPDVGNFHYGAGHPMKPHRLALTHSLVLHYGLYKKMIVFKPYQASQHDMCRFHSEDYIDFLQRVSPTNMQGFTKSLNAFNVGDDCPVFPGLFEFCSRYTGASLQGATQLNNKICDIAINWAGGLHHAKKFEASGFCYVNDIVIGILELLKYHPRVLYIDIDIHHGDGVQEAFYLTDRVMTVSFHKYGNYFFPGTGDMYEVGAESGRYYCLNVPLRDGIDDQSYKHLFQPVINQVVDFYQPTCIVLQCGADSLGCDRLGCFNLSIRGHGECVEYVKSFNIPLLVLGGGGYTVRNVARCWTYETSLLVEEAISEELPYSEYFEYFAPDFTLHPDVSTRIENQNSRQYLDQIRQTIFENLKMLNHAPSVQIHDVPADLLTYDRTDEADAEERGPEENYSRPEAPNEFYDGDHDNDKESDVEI
Tb MetRS inh = Trypanosoma brucei MetRS inhibition. actives 0.4% (n = 360,000). AID 624268. purified T. brucei MetRS, ATP depletion, Kinase-Glo luminescence. inhibition, % at 11.9 µM;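 active = inhibition above a per-plate cutoff of the control wells' mean inhibition plus 3 SD, cut at about 5.5% in these data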;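 also: 0% = DMSO wells median and 100% = median of wells with control inhibitor compound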
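Measured by: Kinase-Glo luciferase luminescence reporting remaining unconsumed ATP. Material: purified T. brucei MetRS enzyme. Doses: 11.9 µM compound single dose, 0.9% DMSO. Medium: HEPES buffer containing pyrophosphatase, BSA, spermine, DTT. Times: 15 min preincubation, 2 h reaction, all 25 °C. Reagent: methionine, ATP and bulk E. coli tRNA.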
IDE cell inh cf = confirmation of human insulin-degrading enzyme inhibitors in cells; shares compounds with IDE cell inh; HEK cells, FAbetaB cleavage, fluorescence polarization; inhibition, % at 5.59 µM; actives 51% (n = 1,200); AID 435028;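 active = mean inhibition across triplicate wells above the cutoff set by the earlier primary insulin-degrading enzyme screen, cut at about 16% in these data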;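 also: 0% = DMSO wells and 100% = 60 µM reference IDE inhibitor Ii1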
HEK cytotox = kills HEK cells in IDE inhibitor counter-screen. shares compounds with IDE cell inh. HEK293 cytotoxicity, ATP luminescence. inhibition, % at 5.59 µM. actives 28% (n = 1,200). AID 449730; in the data active = inhibition above about 22%;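 also: 0% = vehicle wells and 100% = reference cytotoxic drug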
Active calls of the source: *; ? = inconclusive; · = no result given. Shown are actives, neighbours in structure and some others; about 1.4% of the full set was active somewhere.

SMILES	Efflux pump inh	IDE act	CR mimetic SO	IDE cell inh	HDAC3 inh	Tb MetRS inh	IDE cell inh cf	HEK cytotox
Cc1ccc(N2CCN(CCc3nc4cc(NC(=O)c5ccco5)ccc4n3C)CC2)cc1	-0.1	-1.5	94.5	19.4*	-1.6	-0.6	7.7	21.1
O=C(N/N=C/c1ccc(C(F)(F)F)cc1)c1ccc(O)cc1	-0.4	3.4	105.7	13.2	7.2	-0.5	·	·
CC1CCCCC1NC(=O)c1cc(S(=O)(=O)N2CCOCC2)ccc1Cl (stereo unspecified)	-0.2	1.9	107.7	-3.0	0.8	-0.2	·	·
Cc1c(OC(C)C(=O)NCc2ccncc2)ccc2c3c(c(=O)oc12)CCC3 (stereo unspecified)	0.0	1.9	90.4	4.5	-18.6	-0.5	·	·
CC1(S(=O)(=O)O)CC(=O)c2ccccc2C1=O (stereo unspecified)	0.0	-8.8	98.8	43.0*	-5.8	-0.8	116.0*	28.9*
CCOc1ccc(-c2c(C(=O)N/N=C/c3ccc(OC)cc3)nnn2-c2nonc2N)cc1	-0.1	4.4	108.0	19.6*	-4.0	-0.4	4.4	7.3
O=C(Nc1ccc2c(c1)CCC2)C1CCN(c2c3c(nc4ncnn24)CCC3)CC1	0.0	-41.8	100.5	42.0*	-3.6	0.9	12.7	51.4*
CC1=C(O)C(=O)C(c2c(C)cc(C)c(Br)c2C)=C(O)C1=O	·	·	·	·	·	-0.1	·	·
Cc1nnsc1-c1nc2ccccc2n1C(CCc1ccccc1)c1nc2ccccc2[nH]1 (stereo unspecified)	·	·	·	·	·	-0.6	·	·
O=C(COC(=O)c1cccc(S(=O)(=O)N2CCOCC2)c1)Nc1ccc2c(c1)OCO2	0.0	2.5	92.8	2.4	-0.3	-0.1	·	·
N#C/C(=C\c1ccc(N2CCOCC2)o1)C(=O)NC1CCCCC1	-0.1	-36.6	78.9	45.7*	5.3	-0.2	48.2*	16.9
COc1cccc(C(=O)Nc2ccc(-c3nnc(-c4ccco4)o3)cc2)c1	0.0	-9.0	92.8	22.2*	-4.1	-0.2	9.0	22.9*
CCOC(=O)/C(C#N)=C(C)/C=C1\Sc2ccccc2N1CC	-0.1	-63.8	111.1	44.3*	2.1	-1.2	78.1*	36.4*
C[C@@H]1CN([C@@H](C)CO)C(=O)CCCn2nncc2CO[C@@H]1CN(C)C(=O)Nc1ccc(C(C)(C)C)cc1	·	·	·	·	·	-0.6	·	·
CCN1C(=S)SC(=O)C1=C1C=C(C)N(Cc2ccco2)C(C)=C1	0.1	-30.2	97.6	33.4*	22.7	-0.6	42.4*	13.0
CCc1ccccc1NC(=O)CNC(=O)c1cccc(S(=O)(=O)N2CCN(Cc3ccccc3)CC2)c1	0.0	1.8	91.0	4.0	2.5	-0.3	·	·
COc1ccc(N2CCN(C(=O)CSc3nnc(-c4cccnc4)n3-c3ccc(F)cc3)CC2)cc1	0.0	-15.8	93.5	3.0	0.0	-0.6	·	·
O=c1[nH]c(Nc2ccccn2)cc2ccccc12	-0.1	1.1	106.6	-2.1	-54.7	0.3	·	·
Cc1cccc(C(=O)N(NC(=O)Oc2ccccc2)C(C)(C)C)c1	0.0	-0.6	118.3	3.6	1.9	-0.2	·	·
Cc1ccc(C(=O)Oc2oc(-c3ccco3)nc2C=Nc2ccc(Cl)cc2)cc1	-0.1	1.1	85.9	0.1	?	-0.3	·	·
CC1(c2ccc(Cl)cc2Cl)NC(=O)N(CC(=O)Nc2ccc3[nH]c(=O)[nH]c3c2)C1=O (stereo unspecified)	-0.1	1.7	97.0	4.5	-0.3	-0.2	·	·
CN(C)S(=O)(=O)c1cccc(NC(=O)CSc2ncnc3ccccc23)c1	-0.2	-8.8	90.5	4.1	-0.8	0.2	·	·
C#CCOC(=O)Nc1ccc(OCC(F)(F)F)nc1	0.1	1.8	106.8	7.8	2.4	-0.7	·	·
Cc1ccc(C(=O)N2[C@@H]3CN(C)C(=O)[C@@]2(Cc2ccccc2)[C@H]2C(=O)N(C)C(=O)[C@@H]32)cc1	·	-0.8	·	·	·	-0.1	·	·
Nc1c(C(=O)N/N=C/c2ccc(Cl)cc2)cnn1-c1ccccc1	-0.1	-2.8	100.0	18.4*	2.8	-0.7	2.2	8.5
SMILES	Efflux pump inh	IDE act	CR mimetic SO	IDE cell inh	HDAC3 inh	Tb MetRS inh	IDE cell inh cf	HEK cytotox
CCCCOC(=O)CSc1nnc(-c2ccc(Cl)cc2Cl)o1	0.1	5.1	105.4	8.5	6.1	0.0	·	·
COc1ccc2[nH]c3c(N4CCC(O)(c5cccc(C(F)(F)F)c5)CC4)ncnc3c2c1	-0.1	-4.9	94.9	22.6*	8.6	0.5	5.9	64.9*
Cc1nnc(NC(=O)CCSc2ccc(Cl)cc2)s1	-0.1	4.7	117.0	-2.2	7.5	-0.7	·	·
Cc1sc(N)nc1-c1ccc2c(c1)OCCO2	0.1	3.1	88.6	-4.1	4.4	0.0	·	·
O=C(CSc1nnc(-c2cccnc2)n1-c1ccccc1)N1CCN(c2ccc(F)cc2)CC1	-0.1	-34.3	97.7	21.0*	-10.9	0.0	10.1	20.6
Cc1ccccc1-n1c(SCc2csc(Nc3ccccc3)n2)nnc1-c1cccnc1	0.0	-13.2	117.9	21.4*	4.1	0.2	7.3	20.5
COc1cc(C2C(C#N)=C(N)OC3=C2C(=O)CC(C)(C)C3)cc2c1OCO2 (stereo unspecified)	0.1	0.1	98.5	0.4	3.7	-0.1	·	·
CC(=O)Oc1ccc(N2C(=O)c3cccc4c([N+](=O)[O-])ccc(c34)C2=O)cc1	0.7	-3.8	98.5	17.6*	-1.8	-0.6	13.1	67.9*
O=C(CN1CCN(Cc2ccc3c(c2)OCO3)CC1)Nc1ccc(N2CCOCC2)cc1	-0.1	0.1	103.4	-0.3	-2.9	0.8	·	·
N#CCc1nn(-c2ccc(Cl)cc2)c(N)c1C#N	-0.1	3.1	99.7	-4.0	-2.5	0.6	·	·
COc1cc(C(=O)Nc2sc3c(c2C#N)CCN(C(C)=O)C3)cc(OC)c1OC	-0.1	9.8	96.7	6.3	6.4	-0.3	·	·
COc1cccc(NC(=O)N2CCN(c3cccc(C)c3C)CC2)c1	0.0	-1.5	100.6	16.4*	-3.4	1.1	3.8	14.0
COc1cc(/C=C/C(O)=C/C(=O)/C=C/c2ccc(O)cc2)ccc1O	1.1	-70.0	71.0	43.6*	3.2	-0.2	108.6*	18.7
Cc1ccc(OCC(=O)c2c(N)n(C)c(=O)n(C)c2=O)c([N+](=O)[O-])n1	0.3	-0.1	99.8	1.9	0.0	-0.3	·	·
CCN(CC)C(=O)Cn1cc(C(=O)C(=O)N2CC=C(c3ccccc3)CC2)c2ccccc21	0.0	-22.3	97.3	18.9*	14.4	-0.4	20.6*	9.0
COC(=O)c1sc(N2C(=O)C(O)=C(C(=O)c3ccc(C)o3)C2c2cc(OC)ccc2OC)nc1C (stereo unspecified)	-0.4	-3.0	92.7	-4.1	9.5	-0.1	·	·
COc1ccc(S(=O)(=O)c2c(N)n(Cc3ccco3)c3nc4ccccc4nc23)cc1	0.6	-13.3	105.4	23.0*	-36.9	0.9	9.8	5.3
COc1ccc([C@@H]2C[C@H]3CN(c4ccccc4)C(=O)[C@]34CCCN24)c(OC)c1OC	0.0	-12.6	99.0	21.8*	-4.7	-0.5	7.7	13.7
